Assay [1] in a line: Antioxidant assay, ORAC-FL method. As to conditions: compound and Trolox at 8 μM, 37 °C, three independent experiments. The method, boiled down:
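ORAC-FL in 75 mM phosphate buffer, 200 μL total: test compound, Trolox (both 8 μM) or buffer blank with 150 nM fluorescein solution, kept dark at 37 °C for 30 min. Then 12 mM AAPH solution is added and fluorescence (ex 485/em 535 nm) read every 1 min for 15 min. Net AUC vs blank is expressed as Trolox equivalents (Trolox = 1). Triplicates; three independent experiments, mean ± SEM.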

Assay [2] deals with AChE from electric eel (EeAChE) (Electrophorus electricus, UniProt O42275). Put plainly: In vitro AChE inhibition, modified Ellman's method. As to conditions: for IC50: EeAChE IC50 ± SEM, mean of three independent experiments; for AChE inhibitory activity (in words): up to 10 mM; for inhibition at 156 µM / inhibition at 312 µM / inhibition at 625 µM / inhibition at 1250 µM / inhibition at 2500 µM / inhibition at 5000 µM / inhibition at 10000 µM: read-out: % of AChE inhibition. It counts as biochemical. A general note: In Ellman's method for cholinesterases, released thiocholine reacts with DTNB.

Assay [3] is described as follows: Metal chelation study by UV spectrophotometer. As to conditions: UV spectra 200 to 600 nm. The format is physicochemical. In a few lines: (§1)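 UV spectra from 200 to 600 nm at 37 °C. Test compound and metal salt (FeCl3, CuCl2, ZnSO4·H2O or AlCl3·6H2O) are combined at 100 μM each and incubated at 37 °C for 30 min. Compound-alone spectra use water in place of metal. Read-outs are % change in absorbance, (+) for decrease and (−) for increase, plus band shift.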

A short description of assay [4]: Metal chelation study by UV spectrophotometer. It counts as physicochemical. The settings on record: UV spectra 200 to 600 nm. The method, boiled down: as §1
This is another data set of the same source.

Where only a bound is given, the exact number is not on record here.

Chain of AChE from electric eel (EeAChE) (O42275 24-633): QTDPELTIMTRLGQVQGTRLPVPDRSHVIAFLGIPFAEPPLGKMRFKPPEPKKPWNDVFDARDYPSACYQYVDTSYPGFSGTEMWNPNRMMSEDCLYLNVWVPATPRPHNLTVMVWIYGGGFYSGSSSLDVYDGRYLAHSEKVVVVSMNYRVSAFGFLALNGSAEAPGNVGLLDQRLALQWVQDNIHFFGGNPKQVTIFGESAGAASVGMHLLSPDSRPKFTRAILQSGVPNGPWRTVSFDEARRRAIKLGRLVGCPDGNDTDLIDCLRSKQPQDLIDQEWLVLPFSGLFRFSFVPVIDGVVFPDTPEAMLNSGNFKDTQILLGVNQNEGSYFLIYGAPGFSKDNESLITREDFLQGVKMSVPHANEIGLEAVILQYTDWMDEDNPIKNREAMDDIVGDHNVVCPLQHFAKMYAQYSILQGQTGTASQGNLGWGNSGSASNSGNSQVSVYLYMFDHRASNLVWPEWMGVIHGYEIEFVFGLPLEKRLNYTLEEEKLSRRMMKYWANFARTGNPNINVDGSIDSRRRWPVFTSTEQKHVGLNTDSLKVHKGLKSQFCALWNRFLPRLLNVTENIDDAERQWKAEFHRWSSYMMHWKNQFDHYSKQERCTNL

A word on the IC50: it is the concentration that inhibits the measured activity by half. Higher therefore signals weaker potency in that assay. As to `Cc1ncc(COCc2cn(Cc3ccccc3)nn2)c(CO)c1O` [Compound 5a, 5-(((1-Benzyl-1H-1,2,3-triazol-4-yl)methoxy)methyl)-4-(hydroxymethyl)-2-methylpyridin-3-ol], the “ORAC index ± SEM” value in assay [1] worked out at 1.0564 Trolox equivalents. In assay [2], the concentration for half-maximal inhibition (IC50) was greater than 10 mM and the “AChE inhibitory activity (in words)” value is “inactive”.

In the case of `Cc1ccc(Cn2cc(COCc3cnc(C)c(O)c3CO)nn2)cc1` [Compound 5b, 4-(Hydroxymethyl)-2-methyl-5-(((1-(4-methylbenzyl)-1H-1,2,3-triazol-4-yl)methoxy)methyl)pyridin-3-ol], the “ORAC index ± SEM” value in assay [1] was found to be 1.8428 Trolox equivalents. The same compound displayed an IC50 in assay [2] of 3.38 mM.

Usually inhibition stands for the share of the control response that was lost under treatment. Take `Cc1cccc(Cn2cc(COCc3cnc(C)c(O)c3CO)nn2)c1` [Compound 5c, 4-(Hydroxymethyl)-2-methyl-5-(((1-(3-methylbenzyl)-1H-1,2,3-triazol-4-yl)methoxy)methyl)pyridin-3-ol]: the “ORAC index ± SEM” value in assay [1] is recorded as 2.0164 Trolox equivalents. Besides, in assay [2], the IC50 came to 1.38 mM, the inhibition at 156 µM amounted to 22.5%, the inhibition at 312 µM was 26.9% and the inhibition at 625 µM stood at 39.1%. In assay [2], the inhibition at 1250 µM was determined as 53.8%, the inhibition at 2500 µM is 64.1%, the inhibition at 5000 µM worked out at 73.4% and the inhibition at 10000 µM came to 81.9%. Also, in assay [3], the “chelation of Al^3+ (in words)” value is recorded as “chelated”. Moreover, the “chelation of Fe^3+ (in words)” value in assay [4] is on record as “chelated”.

As for `Cc1ccccc1Cn1cc(COCc2cnc(C)c(O)c2CO)nn1` [Compound 5d, 4-(Hydroxymethyl)-2-methyl-5-(((1-(2-methylbenzyl)-1H-1,2,3-triazol-4-yl)methoxy)methyl)pyridin-3-ol], the “ORAC index ± SEM” value in assay [1] stood at 1.9723 Trolox equivalents. For the same compound, in assay [2], half-maximal inhibition (IC50) required 0.907 mM, the inhibition at 156 µM is 33.5%, the inhibition at 312 µM stood at 36.4% and the inhibition at 625 µM turned out to be 51.1%. In assay [2], the inhibition at 1250 µM amounted to 58.6%, the inhibition at 2500 µM amounted to 69.6%, the inhibition at 5000 µM amounted to 81.3% and the inhibition at 10000 µM came out at 86%.

`COc1cccc(Cn2cc(COCc3cnc(C)c(O)c3CO)nn2)c1` [Compound 5e, 4-(Hydroxymethyl)-5-(((1-(3-methoxybenzyl)-1H-1,2,3-triazol-4-yl)methoxy)methyl)-2-methylpyridin-3-ol]: the “ORAC index ± SEM” value in assay [1] was determined as 1.8862 Trolox equivalents. The compound further returned an IC50 in assay [2] of 4.57 mM.

Consider `COc1cc(Cn2cc(COCc3cnc(C)c(O)c3CO)nn2)cc(OC)c1` [Compound 5f, 5-(((1-(3,5-Dimethoxybenzyl)-1H-1,2,3-triazol-4-yl)methoxy)methyl)-4-(hydroxymethyl)-2-methylpyridin-3-ol], for which the “ORAC index ± SEM” value in assay [1] was 2.3425 Trolox equivalents. The compound further registered an IC50 in assay [2] of 2.65 mM.

As to `Cc1ncc(COCc2cn(Cc3ccc(F)cc3)nn2)c(CO)c1O` [Compound 5g, 5-(((1-(4-Fluorobenzyl)-1H-1,2,3-triazol-4-yl)methoxy)methyl)-4-(hydroxymethyl)-2-methylpyridin-3-ol], the “ORAC index ± SEM” value in assay [1] is 1.4489 Trolox equivalents. In assay [2], this compound came in with an IC50 of 6.47 mM.

Turning to `Cc1ncc(COCc2cn(Cc3cccc(F)c3)nn2)c(CO)c1O` [Compound 5h, 5-(((1-(3-Fluorobenzyl)-1H-1,2,3-triazol-4-yl)methoxy)methyl)-4-(hydroxymethyl)-2-methylpyridin-3-ol], in assay [1], the “ORAC index ± SEM” value is recorded as 2.1015 Trolox equivalents. In assay [2], 1.54 mM corresponded to half-maximal inhibition (IC50), the inhibition at 156 µM stood at 19%, the inhibition at 312 µM came out at 25.5% and the inhibition at 625 µM amounted to 35.1%. Moreover, in assay [2], the inhibition at 1250 µM was found to be 56.4%, the inhibition at 2500 µM was 60.5%, the inhibition at 5000 µM worked out at 66.6% and the inhibition at 10000 µM worked out at 69%.

On to `Cc1ncc(COCc2cn(Cc3ccc(Cl)cc3)nn2)c(CO)c1O` [Compound 5j, 5-(((1-(4-Chlorobenzyl)-1H-1,2,3-triazol-4-yl)methoxy)methyl)-4-(hydroxymethyl)-2-methylpyridin-3-ol], for which the “ORAC index ± SEM” value in assay [1] amounted to 1.9697 Trolox equivalents. This compound also showed a 50% inhibitory concentration (IC50) in assay [2] of 2.72 mM.

Regarding `Cc1ncc(COCc2cn(Cc3cccc(Cl)c3)nn2)c(CO)c1O` [Compound 5k, 5-(((1-(3-Chlorobenzyl)-1H-1,2,3-triazol-4-yl)methoxy)methyl)-4-(hydroxymethyl)-2-methylpyridin-3-ol], the “ORAC index ± SEM” value in assay [1] is recorded as 0.8358 Trolox equivalents. The IC50 in assay [2] came to 2.71 mM.

Consider `Cc1ncc(COCc2cn(Cc3ccc(Cl)c(Cl)c3)nn2)c(CO)c1O` [Compound 5l, 5-(((1-(3,4-Dichlorobenzyl)-1H-1,2,3-triazol-4-yl)methoxy)methyl)-4-(hydroxymethyl)-2-methylpyridin-3-ol], for which, in assay [1], the “ORAC index ± SEM” value is 1.9421 Trolox equivalents. In assay [2], the IC50 worked out at 3.38 mM.

Take `Cc1ncc(COCc2cn(Cc3ccc(Br)cc3)nn2)c(CO)c1O` [Compound 5m, 5-(((1-(4-Bromobenzyl)-1H-1,2,3-triazol-4-yl)methoxy)methyl)-4-(hydroxymethyl)-2-methylpyridin-3-ol]: the “ORAC index ± SEM” value in assay [1] is on record as 1.215 Trolox equivalents. Besides, in assay [2], the IC50 was determined as 3.14 mM.

Regarding `Cc1ncc(COCc2cn(Cc3cccc(Br)c3)nn2)c(CO)c1O` [Compound 5n, 5-(((1-(3-Bromobenzyl)-1H-1,2,3-triazol-4-yl)methoxy)methyl)-4-(hydroxymethyl)-2-methylpyridin-3-ol], in assay [1], the “ORAC index ± SEM” value turned out to be 2.2079 Trolox equivalents. In addition, in assay [2], half-maximal inhibition (IC50) required 1.08 mM, the inhibition at 156 µM amounted to 14.7%, the inhibition at 312 µM turned out to be 25.8% and the inhibition at 625 µM came out at 42%. Besides, in assay [2], the inhibition at 1250 µM is 57.4%, the inhibition at 2500 µM is 70.2%, the inhibition at 5000 µM was 75.9% and the inhibition at 10000 µM was found to be 86.3%.

Regarding `Cc1ncc(COCc2cn(Cc3ccc(C(F)(F)F)cc3)nn2)c(CO)c1O` [Compound 5o, 4-(Hydroxymethyl)-2-methyl-5-(((1-(4-(trifluoromethyl)benzyl)-1H-1,2,3-triazol-4-yl)methoxy)methyl)pyridin-3-ol], the “ORAC index ± SEM” value in assay [1] is on record as 2.0758 Trolox equivalents. This compound yielded an IC50 in assay [2] of 6.52 mM.

As to `Cc1ncc(COCc2cn(Cc3cccc(C(F)(F)F)c3)nn2)c(CO)c1O` [Compound 5p, 4-(Hydroxymethyl)-2-methyl-5-(((1-(3-(trifluoromethyl)benzyl)-1H-1,2,3-triazol-4-yl)methoxy)methyl)pyridin-3-ol], in assay [1], the “ORAC index ± SEM” value stood at 0.8718 Trolox equivalents. In assay [2], this compound registered an IC50 of 3.65 mM.

Regarding `Cc1ncc(CO)c(CO)c1O` [Pyridoxine, reference compound], the “ORAC index ± SEM” value in assay [1] is recorded as 0.5249 Trolox equivalents. Further, the “AChE inhibitory activity (in words)” value was “not an AChE inhibitor” in assay [2] and “inactive” in assay [2] (listed as pyridoxine).

Take `Cc1c(C)c2c(c(C)c1O)CCC(C)(C(=O)O)O2` (centres unmarked) [Trolox, reference compound]: the “ORAC index ± SEM” value in assay [1] is 1 Trolox equivalents.

Source of the values: article PMC9055346 (RSC Advances, 2020).
